Test results: ChEMBL document CHEMBL4251576, “Synthesis and biological evaluation of curcumin inspired imidazo[1,2-a]pyridine analogues as tubulin polymerization inhibitors” (Eur J Med Chem, 2018)
The source made the active and inactive calls. The calls are words filed in the database; no cut-off is given here.

Assays:
HeLa = assay: Cytotoxicity against human HeLa cells assessed as inhibition of cell viability after 48 hrs by MTT assay; format: functional, cell-based
How it was run: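 Cells were seeded at 2.5‒5 x 10^3 per well in DMEM or RPMI with 10% FBS and grown 24 h at 37 °C under CO2. Compounds diluted in medium were added alongside vehicle control for 48 h. MTT (0.5 mg/mL) was added for 4 h, formazan dissolved in DMSO and absorbance read at 570 nm. IC50 is the concentration giving 50% loss of viability; mean ± SD of three experiments, each in triplicate.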

PC-3 [1] = assay: Potency index, ratio of curcumin IC50 to test compound IC50 for human PC3 cells; format: functional
[2] = Selectivity index, ratio of IC50 for human RWPE1 cells to IC50 for human PC3 cells; format: toxicity; conditions: RWPE1 cells versus PC3 cells, read-out: Ratio IC50
[3] = (§1) Inhibition of tubulin polymerization in porcine brain at 10 uM after 60 mins by fluorescence assay; design: species or system Sus scrofa
How it was run: (§2)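 Cell-free kit assay using porcine brain tubulin (2 mg/mL) in 80 mM PIPES pH 6.9 with 2.0 mM MgCl2, 0.5 mM EGTA, 1.0 mM GTP and glycerol; compound at 10 µM final, nocodazole as positive control. Polymerization tracked over time as fluorescence of a reporter incorporated into microtubules (ex 360 nm, em 440 nm), with inhibition relative to control.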

Sus scrofa = species on record: Sus scrofa; assay: as §1; how it was run: as §2
PC-3 [4] = assay: Cell cycle arrest in human PC3 cells assessed as accumulation at S phase at 1 uM after 24 hrs by propidium iodide staining-based flow cytometric method (reference value: 8.08%); format: functional
PC-3 [5] = assay: Cell cycle arrest in human PC3 cells assessed as accumulation at subG1 phase at 2 uM after 24 hrs by propidium iodide staining-based flow cytometric method (reference value: 0.38%); format: functional
PC-3 [6] = assay: Induction of apoptosis in human PC3 cells assessed as chromatin condensation at 0.5 uM after 48 hrs by acridine orange/ethidium bromide staining-based fluorescence inverted microscopic method; format: functional, cell-based
How it was run: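 PC-3 cells (25000/well) grown 24 h, then exposed 48 h to 0.5, 1 or 2 µM with DMSO control. After PBS wash, stained with acridine orange and ethidium bromide (10 µg/mL each) and imaged at once by fluorescence inverted microscopy (ex 488 nm, em 530 nm, 200x).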

PC-3 [7] = assay: Induction of apoptosis in human PC3 cells assessed as necrotic cells at 4 uM after 24 hrs by FITC-annexin V/propidium iodide staining-based flow cytometric method (reference value: 0.32%); format: functional
PC-3 [8] = assay: Induction of apoptosis in human PC3 cells after 24 hrs by FITC-annexin V/propidium iodide staining-based flow cytometric method; format: functional, cell-based
PC-3 [9] = assay: Induction of apoptosis in human PC3 cells assessed as appearance of horse-shoe shaped nuclei at 1 to 2 uM after 48 hrs by DAPI staining-based fluorescence microscopic method; format: functional, cell-based
How it was run: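 PC-3 cells (25000/well) adhered overnight, then treated 48 h at 1 or 2 µM. After PBS wash, fixed 20 min in 4% neutral buffered formalin, permeabilized 5 min with 0.2% Triton X, and stained 10 min at room temperature with DAPI (1 µg/mL). Nuclei viewed by fluorescence microscopy (ex 350 nm, em 460 nm, 200x).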

PC-3 [10] = assay: Induction of mitochondrial membrane depolarization in human PC3 cells at 2 uM after 24 hrs by JC1 staining-based flow cytometric method (reference value: 11.9%); format: functional

In the case of `COc1cc(OC)c(/C=C/C(=O)/C=C/c2nc3ccccn3c2-c2ccc(F)c(F)c2)c(OC)c1`, the IC50 (HeLa) is reported as 2.53 µM, the “Ratio IC50” value (PC-3 [1]) is reported as 8.9 and the selectivity ratio [2] is reported as 2. The IC50 [3] was 8.44 µM, the inhibition (Sus scrofa) was “Dose-dependent effect” and the Activity (PC-3 [4]) was 9.97%. For the same compound, the Activity (PC-3 [5]) was 0.74%, the Activity (PC-3 [6]) was “Active” and the Activity (PC-3 [7]) was 3.12%. For the same compound, the Activity (PC-3 [8]) was “Dose-dependent effect”, the Activity (PC-3 [9]) was “Active” and the Activity (PC-3 [10]) was 23.67%.
